{"data": "Measurements of several laboratories", "target": "Receptor-interacting serine/threonine-protein kinase 4 (RIPK4, Homo sapiens, UniProt P57078)", "One construct used (P57078 1-832)": "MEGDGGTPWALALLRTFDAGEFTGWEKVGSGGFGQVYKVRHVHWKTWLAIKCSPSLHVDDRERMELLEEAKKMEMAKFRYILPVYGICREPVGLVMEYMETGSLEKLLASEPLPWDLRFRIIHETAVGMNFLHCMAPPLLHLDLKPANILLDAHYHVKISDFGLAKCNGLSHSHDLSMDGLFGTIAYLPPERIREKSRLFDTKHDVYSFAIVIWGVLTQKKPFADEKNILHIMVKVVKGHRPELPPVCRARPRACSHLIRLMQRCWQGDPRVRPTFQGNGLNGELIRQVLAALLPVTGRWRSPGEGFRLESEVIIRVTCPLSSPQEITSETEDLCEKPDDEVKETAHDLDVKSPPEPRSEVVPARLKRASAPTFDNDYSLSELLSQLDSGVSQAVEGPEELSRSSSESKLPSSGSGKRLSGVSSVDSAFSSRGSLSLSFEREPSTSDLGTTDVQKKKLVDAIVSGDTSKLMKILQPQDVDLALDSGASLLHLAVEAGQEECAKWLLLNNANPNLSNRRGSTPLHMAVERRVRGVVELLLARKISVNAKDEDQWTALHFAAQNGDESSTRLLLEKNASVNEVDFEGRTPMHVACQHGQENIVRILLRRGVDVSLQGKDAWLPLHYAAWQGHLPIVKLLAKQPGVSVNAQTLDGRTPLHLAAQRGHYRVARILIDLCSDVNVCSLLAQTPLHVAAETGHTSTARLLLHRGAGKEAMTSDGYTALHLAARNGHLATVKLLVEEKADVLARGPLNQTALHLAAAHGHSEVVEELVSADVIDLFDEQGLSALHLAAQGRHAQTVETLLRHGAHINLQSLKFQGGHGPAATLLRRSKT", "note": "Protocols differ between the studies behind these lines."}
{"Structure (SMILES)": "CNC(=O)[C@@H]1CC[C@@H](n2c(-c3ccc4cnccc4c3)nc3ccc(C(=O)NCc4cccc(C(N)=O)c4)cc32)C1", "observed": "binding", "technique": "competition with immobilised ligand", "concentration": "1 µM", "remaining binding [%]": 65}
{"Structure (SMILES)": "Cc1c(NC(=O)c2cc(C(N)=O)nc3cc(F)ccc23)c(C(F)(F)F)nn1Cc1ccc(C#N)cc1", "observed": "cell-free assay", "technique": "competition with immobilised ligand", "concentration": "1 µM", "remaining binding [%]": 92}
{"Structure (SMILES)": "CCN1CCN(Cc2ccc(C(=O)Nc3ccc(C)c(Oc4ccc5c(c4)CC(=O)N5)c3)cc2C(F)(F)F)CC1", "observed": "binding", "technique": "competition with immobilised ligand", "concentration": "1 µM", "remaining binding [%]": 100}
{"Structure (SMILES)": "C[C@H]1CCN(c2nccc(-c3cnn4ncccc34)n2)C1", "observed": "binding", "concentration": "1 µM", "remaining binding [%]": 81}
{"Structure (SMILES)": "Cc1cnc(Nc2ccc(C(=O)N3CCC(N4CCCC4)CC3)cc2)nc1-c1cc2ccccc2s1", "observed": "binding", "technique": "competition with immobilised ligand", "concentration": "1 µM", "remaining binding [%]": 28}
{"Structure (SMILES)": "N[C@H]1CCN(c2nccc(-c3cnn4ncccc34)n2)C1", "observed": "binding", "concentration": "1 µM", "remaining binding [%]": 100}
{"Structure (SMILES)": "CS(=O)(=O)N1CCCC(NC(=O)[C@H](CCC2CCCCC2)NC(=O)c2ccc(CNC(=O)c3cnc4ccccn34)cc2)C1 (stereo partly drawn)", "observed": "cell-free assay", "technique": "competition with immobilised ligand", "concentration": "0.1 µM", "remaining binding [%]": 92}
{"Structure (SMILES)": "COc1cnc(Nc2cccc(S(N)(=O)=O)c2)nc1N1CCN(c2ccccc2)CC1", "observed": "binding", "technique": "competition with immobilised ligand", "concentration": "1 µM", "remaining binding [%]": 86}
{"Structure (SMILES)": "c1cnn2ncc(-c3ccnc(N4CCC45COC5)n3)c2c1", "observed": "binding", "concentration": "1 µM", "remaining binding [%]": 52}
{"Structure (SMILES)": "O=C(NCCCN1CCOCC1)c1ccc(Nc2nccc(-c3cc4ccccc4s3)n2)cc1", "observed": "binding", "technique": "competition with immobilised ligand", "concentration": "1 µM", "remaining binding [%]": 47}
{"Structure (SMILES)": "F[C@@H]1CCN(c2nccc(-c3cnn4ncccc34)n2)C1", "observed": "binding", "concentration": "1 µM", "remaining binding [%]": 100}
{"Structure (SMILES)": "N#CC1(c2ccccn2)CCN(Cc2cc(C(=O)N3CCCC3)c(=O)n3ccccc23)CC1", "observed": "cell-free assay", "technique": "competition with immobilised ligand", "concentration": "1 µM", "remaining binding [%]": 100}
{"Structure (SMILES)": "O=C(NCC1CCOCC1)c1n[nH]cc1NC(=O)c1c(F)cccc1F", "observed": "binding", "technique": "competition with immobilised ligand", "concentration": "1 µM", "remaining binding [%]": 70}
{"Structure (SMILES)": "COc1ccc2c(c1)O[C@H](c1ccc(OC)c(OC)c1)C[C@@H]2NC(=O)C1(c2ccc3c(c2)OC(F)(F)O3)CC1", "observed": "cell-free assay", "technique": "competition with immobilised ligand", "concentration": "1 µM", "remaining binding [%]": 75}
{"Structure (SMILES)": "CN(C)c1nccc(-c2cnn3ncccc23)n1", "observed": "binding", "concentration": "1 µM", "remaining binding [%]": 97}
{"Structure (SMILES)": "CN1CCN(c2cnc3c(C4CCN(C(=O)c5ccc(OC(F)(F)F)cc5N)CC4)ncnc3c2)CC1", "observed": "cell-free assay", "technique": "competition with immobilised ligand", "concentration": "1 µM", "remaining binding [%]": 100}
{"Structure (SMILES)": "Nc1ncc2c(n1)-c1c([nH]c3ccc(C#CC4CC4)cc13)CCCC2", "observed": "binding", "technique": "competition with immobilised ligand", "concentration": "1 µM", "remaining binding [%]": 100}
{"Structure (SMILES)": "O=S(=O)(NC1CCC(c2cc(F)ccc2F)(S(=O)(=O)c2ccc(Cl)cc2)CC1)C(F)(F)F (stereo not drawn)", "observed": "cell-free assay", "technique": "competition with immobilised ligand", "concentration": "1 µM", "remaining binding [%]": 91}
{"Structure (SMILES)": "O=C(c1ccc(Nc2ncc(Cl)c(-c3cc4ccccc4s3)n2)cc1)N1CCC(N2CCCC2)CC1", "observed": "binding", "technique": "competition with immobilised ligand", "concentration": "1 µM", "remaining binding [%]": 41}
{"Structure (SMILES)": "Cc1cnn2ncc(-c3ccnc(N(C)C)n3)c2c1", "observed": "binding", "concentration": "1 µM", "remaining binding [%]": 80}
{"Structure (SMILES)": "COc1ncc2cc3ccccc3nc2c1C#N", "observed": "cell-free assay", "technique": "competition with immobilised ligand", "concentration": "5 µM", "remaining binding [%]": 100}
